Laboratory results published in paper PMC3944102 (ACS chemical biology, 2013).
Where two headings read alike, the source gives them in different places.

Experiments:
VopS [1] = target: T1, VopS (Vibrio parahaemolyticus serotype O3:K6, UniProt Q87P32); assay: biochemical
VopS [2] = conditions: read-out: KM of VopS for ATP; cited from earlier work
[3] = system: VopS transfected HeLa cells; assay: Cell rounding phenotype induced by VopS overexpression; type: cell-based; conditions: 10 µM
VopS [4] = target: T1, VopS; assay: biochemical; type: biochemical; conditions: for Labeling of Cdc42 in gel (in words): 10 µM inhibitor; for inhibition at 10 µM: read-out: Gel based % inhibition VopS; for Gel based % inhibition VopS: 10 µM compound, relative to DMSO control
VopS [5] = assay: biochemical; type: biochemical, Vibrio parahaemolyticus; conditions: VopS over HYPE, from gel based % inhibition at 10 µM
[6] = system: VopS transfected HeLa cells; assay: Cellular protein AMPylation, Western blot; type: cell-based; conditions: Western blotting, 1 and 3 at 10 µM, 4 at 5 µM, 18 h
HYPE Fic E234G = assay: Gel-based secondary screen, HYPE Fic E234G with histone H3 as substrate; type: biochemical, human; conditions: 10 µM compound, relative to DMSO control
VopS [7] = target: T1, VopS; assay: biochemical; conditions: for inhibition at 11 µM: read-out: Primary screen inhibition; for Primary screen inhibition: LOPAC screen at 11 µM, FP read at 3 h, average of three replicates
VopS [8] = target: T1, VopS; type: biochemical
PAD4 = PAD4 (Homo sapiens, UniProt Q9UM07); assay: PAD4 FP-ABPP HTS counterscreen with fluorescein-conjugated F-amidine; type: biochemical
Chain of PAD4 (Q9UM07 whole entry, species assumed): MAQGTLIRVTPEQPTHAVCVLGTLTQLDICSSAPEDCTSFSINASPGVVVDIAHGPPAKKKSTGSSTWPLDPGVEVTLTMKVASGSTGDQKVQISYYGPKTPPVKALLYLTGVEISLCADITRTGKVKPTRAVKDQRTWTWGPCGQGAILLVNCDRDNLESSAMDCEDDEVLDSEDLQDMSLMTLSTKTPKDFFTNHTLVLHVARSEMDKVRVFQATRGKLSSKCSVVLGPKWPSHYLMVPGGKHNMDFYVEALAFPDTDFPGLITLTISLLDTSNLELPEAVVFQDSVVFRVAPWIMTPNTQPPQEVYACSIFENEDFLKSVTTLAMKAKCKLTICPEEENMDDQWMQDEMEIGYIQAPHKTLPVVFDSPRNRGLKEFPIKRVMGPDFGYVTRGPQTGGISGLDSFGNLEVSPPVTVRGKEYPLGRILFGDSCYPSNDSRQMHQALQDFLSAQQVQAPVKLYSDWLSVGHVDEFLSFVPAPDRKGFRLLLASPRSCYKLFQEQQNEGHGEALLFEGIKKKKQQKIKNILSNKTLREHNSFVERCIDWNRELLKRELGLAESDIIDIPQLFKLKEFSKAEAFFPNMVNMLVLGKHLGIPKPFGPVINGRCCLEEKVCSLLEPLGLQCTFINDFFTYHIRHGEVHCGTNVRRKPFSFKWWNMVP
Procedure, shortened: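 Fluorescence polarization read-out with the fluorescein-tagged probe FFA, which covalently modifies an active-site cysteine of PAD4 and gives a time-dependent rise in FP when incubated with the enzyme. Test compounds were run as concentration-response curves, and inhibition was read as reduced FP. Used as a counterscreen to flag quenchers, aggregators and other non-specific FP decreasers.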

VopSΔ30 = VopSΔ30 (Vibrio parahaemolyticus serotype O3:K6, UniProt Q87P32); assay: Differential hydrogen deuterium exchange; type: binding; conditions: 10 µM VopSΔ30, 100 µM or 30 µM ligand
[9] = read-out: CRC IC50 PAD4, PAD4 targeted FP-ABPP assay

Row | Structure (SMILES) | IC50 (VopS [1]; IC50(ATP), 3 h, 7 replicates, ATP out competing Fl-ATP) [µM] | IC50 (VopS [1]; IC50, at 1, 2, and 3 h) [µM] | Km (VopS [2]) [µM] | Reversal of cell rounding phenotype [3] | Labeling of Cdc42 in gel (in words) (VopS [4]) | inhibition at 10 µM (VopS [4]) [%] | Fold selective (VopS [5]) [fold] | Cellular protein AMPylation [6] | Gel based % inhibition HYPE (HYPE Fic E234G) [%] | inhibition at 11 µM (VopS [7]) [%] | Kii (VopS [8]; varied substrate ATP) [µM] | Mechanism of inhibition (VopS [8]; varied substrate ATP) | Kii (VopS [8]; varied substrate Cdc42) [µM] | Mechanism of inhibition (VopS [8]; varied substrate Cdc42) | IC50 (PAD4) [µM] | Gel based % inhibition VopS (VopS [4]) [%] | Primary screen inhibition (VopS [7]) | IC50 (PAD4; [9]) [µM] | HDX protection / binding region of VopS (VopSΔ30) | Ki (VopS [8]; competitive with respect to Cdc42) [µM]
1 | Nc1ncnc2c1ncn2[C@@H]1O[C@H](COP(=O)(O)OP(=O)(O)OP(=O)(O)O)[C@@H](O)[C@H]1O [ATP, adenosine triphosphate] | 7 ± 1 | 6.8 to 7 | ~50 | – | – | – | – | – | – | – | – | – | – | – | – | – | – | – | – | –
2 | CC(C)(Sc1ccc(CCN(CCCCC2CCCCC2)C(=O)NC2CCCCC2)cc1)C(=O)O [Compound 1, GW7647] | – | – | – | unable to reverse the cell rounding phenotype | decrease in labeling | 55 | 6 | decreased cellular protein AMPylation | 10 | 61 | 41 ± 5 | Non-competitive | 20 ± 1 | Non-competitive | > 59 | – | – | – | – | –
3 | Nc1ncnc2c1ncn2[C@@H]1O[C@H](COP(=O)(O)OP(=O)(O)OP(=O)(O)OP(=O)(O)OC[C@H]2O[C@@H](n3cnc4c(N)ncnc43)[C@H](O)[C@@H]2O)[C@@H](O)[C@H]1O [Compound 2, Ap4A] | – | – | – | – | – | – | – | – | 41 | – | – | – | – | – | – | 3 | 47% ± 4 | > 59 | – | –
4 | CC(C)c1ccc2c(c1)c(SC(C)(C)C)c(CC(C)(C)C(=O)O)n2Cc1ccc(Cl)cc1 [Compound 3, MK886] | – | – | – | unable to reverse the cell rounding phenotype | decrease in labeling | – | 6 | decreased cellular protein AMPylation | 4 | – | 50 ± 6 | Non-competitive | 99 ± 16 | Non-competitive | – | 22 | 41% ± 3 | > 59 | increased protection within the N-terminus of VopS (residues 59–75) | –
5 | Clc1ccc(C(c2ccc(Cl)cc2)n2cc[n+](CC(OCc3ccc(Cl)cc3Cl)c3ccc(Cl)cc3Cl)c2)cc1 (stereo not drawn) [Compound 4, calmidazolium] | – | – | – | – | decrease in labeling | 63 | 32 | did not show a significant decrease | 2 | 33 | 26 ± 4 | Non-competitive | 6 ± 1 | Competitive | > 59 | – | – | – | binds to the N-terminal region of VopS (in particular residues 59–63) | 6 ± 1
